Reference: ChEMBL document CHEMBL1147108, “Comparison of disk diffusion and agar dilution methods for erythromycin and ciprofloxacin susceptibility testing of Campylobacter jejuni subsp. jejuni” (2007)
≈ marks a conversion by molar mass, not a printed value.

How the values were obtained:
Assay type in all cases: functional
[1] = test system: Campylobacter jejuni; test: Antibacterial activity against susceptible Campylobacter jejuni isolates by agar dilution test
Procedure, shortened: (§1)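 Agar dilution MICs of clinical C. jejuni isolates, run at 37°C following CLSI recommendations; C. jejuni ATCC 33560 served as control strain.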

[2] = test system: Campylobacter jejuni; test: Antimicrobial activity against ciprofloxacin-resistant Campylobacter jejuni isolate by agar dilution test; procedure, shortened: as §1
[3] = test system: Campylobacter jejuni; test: Antibacterial activity against susceptible Campylobacter jejuni isolates by disk diffusion test; settings: for MIC: Campylobacter jejuni
Procedure, shortened: (§2)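 Isolate suspensions were made in Mueller-Hinton broth to 0.5 McFarland and spread on Mueller-Hinton agar with 5% sheep blood. Disks used were erythromycin 15 μg and ciprofloxacin 5 μg. Plates were held at 37°C for 48 h, and inhibition zone diameters were measured with slipping calipers; 6 mm means no zone.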

[4] = test system: Campylobacter jejuni; test: Antimicrobial activity against ciprofloxacin-resistant Campylobacter jejuni isolates by disk diffusion test; procedure, shortened: as §2
[5] = test system: Campylobacter jejuni; test: Antibacterial activity against erythromycin-resistant Campylobacter jejuni isolates by agar dilution test; procedure, shortened: as §1
[6] = test system: Campylobacter jejuni; test: Antibacterial activity against erythromycin-resistant Campylobacter jejuni isolates by disk diffusion test; procedure, shortened: as §2

Compound | MIC [1] | MIC [2] | inhibition zone (IZ) [3] | MIC [3] | inhibition zone (IZ) [4] | MIC ([4]; Campylobacter jejuni) | MIC [5] | inhibition zone (IZ) [6] | MIC ([6]; Campylobacter jejuni)
O=C(O)c1cn(C2CC2)c2cc(N3CCNCC3)c(F)cc2c1=O [CIPROFLOXACIN] | 0.06 µg/mL (≈ 0.181 µM) | 4 µg/mL (≈ 12.1 µM) | 21 mm | 0.06 µg/mL (≈ 0.181 µM) | 6 mm | 4 µg/mL (≈ 12.1 µM) | – | – | –
CC[C@H]1OC(=O)[C@H](C)[C@@H](O[C@H]2C[C@@](C)(OC)[C@@H](O)[C@H](C)O2)[C@H](C)[C@@H](O[C@@H]2O[C@H](C)C[C@H](N(C)C)[C@H]2O)[C@](C)(O)C[C@@H](C)C(=O)[C@H](C)[C@@H](O)[C@]1(C)O [ERYTHROMYCIN] | 0.06 µg/mL (≈ 0.0818 µM) | – | 17.5 mm | 0.06 µg/mL (≈ 0.0818 µM) | – | – | ≥ 256 µg/mL | 6 mm | ≥ 256 µg/mL
